Screening data deposited in PubChem BioAssay by several laboratories.
An excerpt weighted towards active compounds, which were near 4.6% of everything screened.
Arbovirus inh: antivirals against arbovirus infection; arbovirus infection cell-based antiviral screen; inhibition, % at 10 µM; actives 0.37% (n = 200,000); in the data active = inhibition above about 30%
RAM inhibit: yeast RAM network inhibition; S. cerevisiae dse1pr::URA3 reporter, 5-FOA growth OD615, 2 d; analog-sensitive cbk1-as2 kinase mutant strain; inhibition, % at 50 µM; actives 1.8% (n = 190,000);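 active = inhibition above a set limit, 3 SD over mean compound inhibition, cut at about 8.4% in these data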;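 note: 0% = DMSO-only wells with no growth and 100% = 10 µM 1-NA-PP1 full growth; inhibition rescues growth on 5-FOA so higher OD means more RAM inhibition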
Calb biofilm kill: mixtures killing C. albicans biofilm; C. albicans biofilm persisters + clotrimazole, fluorescence viability; primary screen in compound mixtures of four per well; inhibition, % at 7.6 µM; actives 0.02% (n = 120,000); AID 1242;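 active = inhibition above 30.3% in the primary screen of four-compound pools, then above 30% when the compound was retested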;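 note: compounds exposed to preformed 24 h biofilms for 48 h; 0% = untreated biofilm control and 100% = clotrimazole plus chlorhexidine kill blank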
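Test system: C. albicans CAF4-2 wild-type biofilms; buffer or medium: RPMI/MOPS medium, pH 7.0; schedule: 24 h biofilm formation, then 48 h compound exposure, 37 °C; detection: Alamar Blue fluorescence; measure: percent inhibition of biofilm viability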
p47phox inh: blocks human p47phox regulatory protein of NADPH oxidases; inhibition, % at 24.7 µM; p47phox/p22phox peptide binding, fluorescence polarization, 2 h; P14598; actives 0.53% (n = 220,000); AID 1274;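 active = inhibition above about 30%, limit read from the data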;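 note: 0% = p47phox with labelled peptide and 100% = labelled peptide alone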
Hck Nef HTS: blocks Nef-activated human Hck kinase | Recombinant Hck-YEEI plus Nef, Z-Lyte FRET kinase assay | inhibition, % at 20 µM | actives 0.68% (n = 220,000);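 active = Hck-Nef kinase inhibition above about 50%, limit read from the data; inactive = inhibition below that limit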;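 note: 0% = DMSO with Hck plus Nef and 100% = Hck alone without Nef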
Target sequence (P08631 whole entry, looked up): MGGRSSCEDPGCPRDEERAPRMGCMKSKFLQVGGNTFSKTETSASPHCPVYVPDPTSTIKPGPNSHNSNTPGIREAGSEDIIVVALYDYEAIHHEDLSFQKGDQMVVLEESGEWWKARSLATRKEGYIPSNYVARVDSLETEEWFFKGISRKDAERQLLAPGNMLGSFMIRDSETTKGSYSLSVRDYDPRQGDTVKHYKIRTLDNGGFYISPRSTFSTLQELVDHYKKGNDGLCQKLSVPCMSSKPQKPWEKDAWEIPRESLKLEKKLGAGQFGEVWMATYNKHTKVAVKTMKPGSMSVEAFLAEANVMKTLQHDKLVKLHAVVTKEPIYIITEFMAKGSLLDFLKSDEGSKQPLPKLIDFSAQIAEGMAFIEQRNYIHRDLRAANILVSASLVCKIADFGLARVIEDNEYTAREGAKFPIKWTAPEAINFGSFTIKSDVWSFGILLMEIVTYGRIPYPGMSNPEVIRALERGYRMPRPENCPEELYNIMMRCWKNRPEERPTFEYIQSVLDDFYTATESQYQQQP
WT yeast gro inh: growth inhibition of WT yeast, mitochondrial fusion screen. mitochondrial fusion phenotypic screen, WT strain. inhibition, % at 10 µM. actives 2.1% (n = 190,000); in the data active = inhibition above about 58%; tested in S. cerevisiae
* marks the source's active call; other numbers are inactive results; nt = not tested or not shown.

SMILES	Arbovirus inh	RAM inhibit	Calb biofilm kill	p47phox inh	Hck Nef HTS	WT yeast gro inh
O=c1c2ccccc2[nH]c(=S)n1-c1cccnc1	nt	nt	1	0	-3	nt
Cc1cccc(NP(=O)(Oc2ccccc2F)Oc2ccccc2F)c1C	5	8.7*	12	-12	0	35
C=C(C)CN1CC[C@]23c4c5ccc(O)c4O[C@H]2c2[nH]c4ccccc4c2C[C@@]3(O)C1C5	-22	nt	nt	-9	nt	-6
O=C1NC(=O)C(=Cc2ccc(-c3cc(Cl)ccc3[N+](=O)[O-])o2)C(=O)N1	-2	1	7	-20	61*	-10
Cc1ccc(N2C(=O)NC(=O)/C(=C/c3ccoc3)C2=O)cc1	nt	nt	19	-45	55*	nt
CN1CCN(Cc2nnc3n2-c2ccc(Cl)cc2C(c2ccccc2)=NC3)CC1	-5	0	13	3	0	7
C=CC1CN2CCC1CC2c1[nH]c2ccccc2c1CCO (stereo not drawn)	8	1	16	-4	0	5
c1ccc(-c2[nH]c(-c3ccccc3)[n+](CC3CO3)c2-c2ccccc2)cc1 (stereo not drawn)	-21	2	13	-4	2	59*
CCOc1ccc(NC(=O)c2c(C)nn(Cc3ccccc3)c2Cl)cc1	-2	2	13	-6	0	-6
Clc1ccccc1CN1CCN(c2ccccc2Cl)CC1	-19	1	nt	-3	-1	70*
COc1ccc(-n2c(O)c(C=Nc3c(C)n(C)n(-c4ccccc4)c3=O)c(=O)[nH]c2=O)cc1	1	1	nt	-14	3	-5
CCc1ccc(-n2c(O)c(C(C)=O)c(=O)[nH]c2=O)cc1 (tested in a mixture with another compound)	nt	nt	16	-2	15	nt
CCN(CC)CC(O)c1ccc(C2CCCC2)cc1 (stereo not drawn)	-26	0	14	-7	2	-1
Cc1ccc(CCN2CC(C(=O)N3CCC4(CC3)OCCO4)CC2=O)cc1 (stereo not drawn)	11	1	nt	-18	0	32
N#CCN1CCN(c2ccc(C(F)(F)F)cc2)CC1	1	2	15	-6	6	4
CCCCn1c(=O)c(C=Nc2ccc(Cl)cc2)c(O)n(Cc2ccco2)c1=O	-23	8.5*	19	-73	6	26
COc1ccccc1N1CCN(Cc2ccc(Cl)cc2Cl)CC1	-6	0	nt	-58	-2	38
CN(CC1COc2ccccc2O1)c1nc(-c2cccnc2)nc2ccccc12 (stereo not drawn)	-14	0	nt	-40	4	80*
CCC(CC)N1CCN(C(=O)Cc2ccccc2)CC1	4	0	18	4	3	9
CCCCn1c(N)c(C(=O)NCCN2CCOCC2)c2nc3ccccc3nc21	9	-1	nt	-19	42	4
O=c1[nH]c(=S)n(C2CC2)c(O)c1/C=N/Nc1ccccc1	-39	2	14	-36	1	58*
C/C(CC(c1ccccc1)c1c(O)c2ccccc2oc1=O)=N\NC(N)=S (stereo not drawn)	-1	1	7	-14	-4	-14
CCCCCCCCN=Cc1c(O)[nH]c(=O)[nH]c1=O	nt	nt	5	-14	2	nt
CCC(C)N1C(=O)/C(=C/c2ccc3c(c2)CCN3CCCCl)C(=O)NC1=S (stereo not drawn)	-11	6	16	38*	45	9
CNC(=S)NC1CC2CCCC(C1)N2CC(C)C (stereo not drawn)	2	2	nt	40*	1	20
SMILES	Arbovirus inh	RAM inhibit	Calb biofilm kill	p47phox inh	Hck Nef HTS	WT yeast gro inh
CN1C(=O)C(=Cc2ccc(N3CCOCC3)o2)C(=O)N(C)C1=O	-9	0	23	-37	2	-1
OCC[n+]1c2ccccc2nc2ccc(N3CCOCC3)cc21	nt	nt	5	155*	11	nt
Clc1ccc2c(c1)C(c1ccccc1Cl)=NCc1nnc(N3CCN(CCSc4ccccc4)CC3)n1-2	-44	1	nt	2	1	76*
CN(C)c1ccc(-[n+]2c(-c3ccccc3)cc(-c3ccccc3)cc2-c2ccccc2)cc1	-23	2	9	-10	-1	77*
CCCCCCNC(=O)N[C@H](Cc1ccc(O)cc1)C(=O)NCCC[C@H]1CN2C(=NC[C@H]2CCC)N1CC1CCC1	nt	nt	4	60*	-38	nt
CCN1C(=O)C(=Cc2ccc(C)s2)C(=O)N(CC)C1=S	0	9.5*	5	-47	35	-1
CC(C)(O)[C@H]1O[C@H]2CC[C@@]3(C)[C@@](O)(CC[C@H]4Cc5c([nH]c6ccccc56)[C@@]43C)C2=CC1=O	-30	0	3	-29	22	74*
CCc1ccc(NP(=O)(Oc2ccccc2F)Oc2ccccc2F)cc1	-17	7	9	0	-58	62*
O=c1[nH]c(=S)n(CCC2=CCCCC2)c(O)c1/C=N/N1CCOCC1	nt	nt	15	-98	21	nt
CCC(=NCc1ccc2c(c1)OCO2)c1c(O)n(C2CCCCC2)c(=O)[nH]c1=O	-24	4	nt	-27	-2	62*
CCCCCc1nc2c(c(=O)c3ccccc3n2C)c(=O)n1C1CCCCCC1	-38	2	15	17	4	97*
CN1C(=O)C(=Cc2ccc(N3CCCCCC3)o2)C(=O)N(C)C1=S	5	8.7*	nt	-129	1	17
Nc1c(C(=O)NCCN2CCOCC2)c2nc3ccccc3nc2n1Cc1ccccc1	nt	nt	15	-14	95*	nt
O=C(c1ccco1)c1cn(Cc2ccccc2)c2ccccc12	13	6	nt	0	0	27
CCC(=NCCO)c1c(O)n(C2CCCCC2)c(=O)[nH]c1=O	14	1	nt	4	0	0
COCCNC(=O)c1c(N)n(Cc2ccco2)c2nc3ccccc3nc12	5	4	nt	-29	48	-5
CCOC(=O)CC1=C(C(=O)OCC)C2(C(=O)N1CC(=O)OC)C(C#N)=C(N)Oc1ccccc12 (stereo not drawn)	-5	1	nt	-9	2	66*
O=C(O)CCCc1ccc(N(CCCl)CCCl)cc1	-5	9.8*	8	-4	-1	-3
CCNC(=S)N(C)CCc1cc2c(c(OC)c1C=C1C(=O)N(C)C(=O)N(C)C1=O)OCO2	nt	nt	13	3	29	nt
Cc1c2ccncc2c(C)c2c1[nH]c1ccccc12	-45	-1	18	95*	8	66*
CC(Cc1ccccc1Sc1ccccc1O)N(C)C (stereo not drawn)	8	2	nt	-3	2	7
Cc1cccc(N/N=C(\C(N)=O)C2=NC(C)(C)Cc3ccccc32)c1	-29	0	4	-13	65*	57
Cc1oc(-c2ccccc2Cl)nc1CN1C(=O)CN=C(c2ccccc2)c2ccccc21	-14	-1	14	-10	0	71*
